These results are taken from ChEMBL document CHEMBL4396897, “Potent 5-Cyano-6-phenyl-pyrimidin-Based Derivatives Targeting DCN1-UBE2M Interaction” (J Med Chem, 2019).

The structures appear in SMILES notation. The source made the active and inactive calls. No cut-off for these calls is given here.

The subject of data set [1] is PC-9. Put plainly: Induction of apoptosis in human PC9 cells assessed as viable cells at 10 uM after 48 hrs by Annexin V-FITC/propidium iodide staining based flow cytometry (reference value: 95.7%). As to conditions: PC-9, 48 h, read-out: Activity. Format: functional. In a few lines: (§1)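 PC9 cells seeded in 6-well plates (1~2×10^6 cells/mL), incubated overnight, then exposed to 0, 2.5, 5 or 10µM compound for 48h. Harvested cells stained with Annexin-V-FITC/PI for 30 min and analysed by flow cytometry. Three individual experiments; means ± SD.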
(In flow cytometry, cells or beads pass a laser one at a time.)

Data set [2] deals with A549. Put plainly: Induction of apoptosis in human A549 cells assessed as necrotic cells at 5 uM after 48 hrs by Annexin V-FITC/propidium iodide staining based flow cytometry (reference value: 0.88%). The data set is classed as functional.
The subject of data set [3] is NCI-H1975. Put plainly: Induction of apoptosis in human NCI-NCI-H1975 cells assessed as late apoptotic cells at 2.5 uM after 48 hrs by Annexin V-FITC/propidium iodide staining based flow cytometry (reference value: 0.46%). Format: functional.
Data set [4] has as its system A549. Put plainly: Induction of apoptosis in human A549 cells assessed as early apoptotic cells at 2.5 uM after 48 hrs by Annexin V-FITC/propidium iodide staining based flow cytometry (reference value: 3.63%). The data set is classed as functional.
Data set [5] deals with A549. Description: Induction of apoptosis in human A549 cells assessed as viable cells at 10 uM after 48 hrs by Annexin V-FITC/propidium iodide staining based flow cytometry (reference value: 92.9%). Format: functional. As to conditions: A549, 48 h, read-out: Activity.
The test system of data set [6] is NCI-H1975. Description: Induction of apoptosis in human NCI-NCI-H1975 cells assessed as early apoptotic cells at 10 uM after 48 hrs by Annexin V-FITC/propidium iodide staining based flow cytometry (reference value: 2.47%). The data set is classed as functional.
Data set [7] concerns the target T1, DCN1-like protein 5 (Homo sapiens, UniProt Q9BTE7).
T1 sequence (Q9BTE7 whole entry): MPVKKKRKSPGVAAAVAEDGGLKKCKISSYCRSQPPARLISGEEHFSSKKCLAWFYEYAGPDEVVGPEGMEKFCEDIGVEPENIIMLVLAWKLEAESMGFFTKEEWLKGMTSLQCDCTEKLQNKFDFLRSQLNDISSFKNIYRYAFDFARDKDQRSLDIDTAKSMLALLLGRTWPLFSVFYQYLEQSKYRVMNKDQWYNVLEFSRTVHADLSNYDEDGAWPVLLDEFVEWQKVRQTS
Put plainly: Binding affinity to N-terminal GST tagged recombinant DCN5 (unknown origin) (47 to 237 residues) expressed in Escherichia coli BL21(DE3) assessed as reduction in DCN1/FAM-labelled N-terminal acetylated UBE2M (1 to 21 residues) protein-protein interaction after 30 mins by HTRF assay. A digest of the protocol: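 HTRF competition: 5nM GST-tagged DCN (1-5) and 5nM AcUBE2M1-21-biotin peptide, with streptavidin-XL665 and anti-GST cryptate, in 100mM phosphate buffer pH 6.5 with 0.02% Tween-20. Cocktail pre-incubated 30min at room temperature, compound added, then 30min more. Excitation 320nm, emission 615/665nm. Ki from three independent repeats, mean ± SD.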
Background: In TR-FRET formats the signal depends on donor and acceptor labels being close together.

Data set [8] deals with PC-9. Put plainly: Induction of apoptosis in human PC9 cells assessed as necrotic cells at 2.5 uM after 48 hrs by Annexin V-FITC/propidium iodide staining based flow cytometry (reference value: 1.34%). The data set is classed as functional. In a few lines: as §1
Data set [9] concerns PC-9. Description: Inhibition of colony formation in human PC9 cells after 7 days by crystal violet staining based microscopic analysis. Format: functional, cell-based. In a few lines:
(§2)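 H1975, PC9 and A549 cells seeded at 1×10^3 cells per well and cultured overnight, then given fresh medium with compound at 0, 0.625, 1.25, 2.5, 5 or 10μM for 7 days. Cells fixed, stained with 0.1% crystal violet and imaged by microscopy; dye then dissolved and read on a plate reader. Three experiments; means ± SD.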

In data set [10] the test system is A549. Put plainly: Antiproliferative activity against human A549 by MTT assay. The data set is classed as functional, cell-based. Particulars: TDE = time-dependent effect.
For data set [11], the system named is A549. Put plainly: Induction of apoptosis in human A549 cells after 48 hrs by Annexin V-FITC/propidium iodide staining based flow cytometry. Format: functional, cell-based.
For data set [12], the system named is A549. Description: Inhibition of colony formation in human A549 cells after 7 days by crystal violet staining based microscopic analysis. Format: functional, cell-based. In a few lines:
as §2

The subject of data set [13] is NCI-H1975. Put plainly: Effect on Cullin3 neddylation in human NCI-H1975 cells transfected with DCN1 siRNA3 by densitometric method. The data set is classed as functional, cell-based. In a few lines: (§3)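 H1975 or PC9 cells seeded in 6-well plates for 16-24h, transfected with DCN1 siRNA#3 by lipofection, with or without compound, and collected three days later. Western blot for Cullin3, DCN1, NRF2, HO-1 and NQO1, with densitometry normalized to GAPDH. Three individual experiments, means ± SD.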

The test system of data set [14] is NCI-H1975. Put plainly: Induction of apoptosis in human NCI-NCI-H1975 cells assessed as viable cells at 5 uM after 48 hrs by Annexin V-FITC/propidium iodide staining based flow cytometry (reference value: 96.1%). Format: functional. Particulars: NCI-H1975, 48 h, read-out: Activity.
Data set [15] has as its system PC-9. Put plainly: Induction of apoptosis in human PC9 cells assessed as early apoptotic cells at 5 uM after 48 hrs by Annexin V-FITC/propidium iodide staining based flow cytometry (reference value: 1.36%). The data set is classed as functional. In a few lines: as §1
Data set [16] concerns PC-9. Put plainly: Effect on Cullin3 neddylation in human PC9 cells transfected with DCN1 siRNA3 by densitometric method. The data set is classed as functional, cell-based. A digest of the protocol: as §3
Data set [17] concerns PC-9. Description: Effect on HO-1 accumulation in human PC9 cells transfected with DCN1 siRNA3 by densitometric method. Format: functional, cell-based. A digest of the protocol: as §3
For data set [18], the system named is TE-1. Description: Antiproliferative activity against human TE1 after 72 hrs by MTT assay. The data set is classed as functional, cell-based. A digest of the protocol:
(§4)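 MTT viability assay: cells seeded at 2~5×10^3 per well, exposed to serial dilutions of compound for 72h, then MTT (5 mg/mL in PBS) added for 4h at 37°C. Formazan dissolved in DMSO and read at 490nm. IC50 reported as mean ± SD of three independent experiments.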
Background: Formazan colour is commonly taken as a measure of viable cells.

In data set [19] the test system is NCI-H1975. Description: Induction of apoptosis in human NCI-NCI-H1975 cells assessed as viable cells at 10 uM after 48 hrs by Annexin V-FITC/propidium iodide staining based flow cytometry (reference value: 96.1%). The data set is classed as functional. Particulars: NCI-H1975, 48 h, read-out: Activity.
In data set [20] the test system is KYSE-70 cell line. Description: Antiproliferative activity against human KYSE-70 after 72 hrs by MTT assay. Format: functional, cell-based. As to conditions: KYSE-70, 72 h. A digest of the protocol:
as §4

Data set [21] deals with GES1. Put plainly: Antiproliferative activity against human GES-1 after 72 hrs by MTT assay. Format: cell-based. As to conditions: ges1, 72 h. A digest of the protocol: as §4

One may read the Ki as a dissociation constant, usually derived from enzyme kinetics or from competition with a known ligand. Usually IC50 stands for the concentration that gives 50% inhibition. As for `C#CCSc1nc(Sc2nccs2)c(C#N)c(-c2ccc(C)cc2)n1`, the results for the viability at 10 µM in [1], in data set [5] and in data set [19] were 23.4%, 15.7% and 17.1%, respectively. Moreover, the Activity is 7.02% in data set [2]; 9.13% in data set [3]; 6.21% in data set [4]; 33.2% in data set [6]; 19.9% in data set [8]; “Tde” in data set [10]. The Activity entry was “Dose-dependent effect” in data set [11], 8.15% in [15] and “Non-Toxic” in data set [21]. The Ki in data set [7] is 2.14 µM. Besides, the inhibition result in data set [9] and in data set [12] was “Dose-dependent effect” each time. Moreover, the outcome in data set [13], in data set [16] and in [17] was inactive. Also, in data set [14], the viability at 5 µM came out at 37.7%. Further, the outcome in data set [18] was Active. In addition, the IC50 in data set [20] came out at 4.3 µM.
